The values that follow come from ChEMBL document CHEMBL2177000, “Pharmacokinetic optimization of class-selective histone deacetylase inhibitors and identification of associated candidate predictive biomarkers of hepatocellular carcinoma tumor response” (J Med Chem, 2012).

The structures appear in SMILES notation. Calls of active or inactive are those of the source. The rule behind the calls is not given here.

The nature of series [1]: Clearance in human liver microsomes at 1 uM incubated for 10 mins by LC-MS/MS method. In kind it is ADME, Microsome. Summed up:
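Liver microsomes (human or mouse, 0.5 mg/mL) in 100 mM potassium phosphate pH 7.4 with 1 μM compound, prewarmed 10 min at 37 °C, started with NADPH (10 mM); stopped at 0, 3, 6, 9, 15, 30 min with ice-cold methanol containing tolbutamide internal standard; LC-MS/MS. Hepatic clearance (mL/min/kg) calculated from intrinsic clearance.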

The next series deals with Cytochrome P450 2D6 (Homo sapiens, UniProt P10635). The series is described as follows: Inhibition of CYP2D6 in human liver microsomes in presence of NADPH by LC-MS/MS method. In kind it is ADME, Microsome. For orientation: Liver microsomes are a subcellular fraction often used to study metabolism.
Series [2] deals with Mus musculus. Kind of series: Up-regulation of SPINT2 gene expression in human hepatocellular carcinoma patient tumor xenografted in BALB/C mouse at 100 mg/kg, po administered every other day for 4 weeks by […]. In kind it is functional, organism-based. Further details: dose 100 mg/kg. In a few lines: (§1)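 Patient HCC tumor fragments (3 × 3 × 3 mm3) implanted subcutaneously in female BALB/c nu/nu mice; at ~200 (150−250) mm3 dosed orally Q2D 100 mpk in 15% Kleptose pH 4.5 tartaric buffer for about four weeks. Tumor RNA (TRIzol, DNase I) run on 22-gene qRT-PCR array, normalized to GAPDH/β-glucuronidase by ΔCt, fold change versus day 0.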
(In general: In xenograft studies the graft and the host belong to different species.)

For series [3], the system named is Mus musculus. The series is described as follows: Up-regulation of CCND2 gene expression in human hepatocellular carcinoma patient tumor xenografted in BALB/C mouse at 100 mg/kg, po administered every other day for 4 weeks by […]. In kind it is functional, organism-based. Set-up: dose 100 mg/kg. Summed up: as §1
Series [4] deals with Mus musculus. The series is described as follows: Inhibition of Class 1 histone deacetylase in human Bel7404 cells xenografted BALB/C mouse assessed as induction of histone H3 acetylation at 50 mg/kg, po qd for 4 weeks by Western blot method. To be noted: Bel-7404.
Series [5] deals with SGC-7901. The series is described as follows: Induction of cell cycle arrest in human SGC7901 cells assessed as reduction in accumulation at S phase incubated for 24 hrs by flow cytometry. In kind it is functional, cell-based. Summed up:
(§2)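 SGC-7901 cells (1 × 10^5, about 50% confluent) treated 24 h with a concentration series; fixed in chilled 70% ethanol 1 h at 4 °C, stained 1 h at room temperature with propidium iodide (50 μg/mL) plus RNase A and 0.05% Triton X-100; analysed by flow cytometry.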

The test system of series [6] is Mus musculus. The series is described as follows: Up-regulation of HIC1 gene expression in human hepatocellular carcinoma patient tumor xenografted in BALB/C mouse at 100 mg/kg, po administered every other day for 4 weeks by […]. In kind it is functional, organism-based. Set-up: dose 100 mg/kg. Summed up:
as §1

Series [7] has as its system SGC-7901. The series is described as follows: Induction of cell cycle arrest in human SGC7901 cells assessed as accumulation at G1/G2 phase incubated for 24 hrs by flow cytometry. In kind it is functional, cell-based. Summed up:
as §2
For orientation: Flow cytometry measures light scatter and fluorescence of single cells or particles in a stream.

For series [8], the system named is Mus musculus. The series is described as follows: Up-regulation of CDKN1C gene expression in human hepatocellular carcinoma patient tumor xenografted in BALB/C mouse at 100 mg/kg, po administered every other day for 4 weeks by […]. In kind it is functional, organism-based. Set-up: dose 100 mg/kg. Summed up:
as §1

For series [9], the system named is Mus musculus. Kind of series: Up-regulation of CDKN2A gene expression in human hepatocellular carcinoma patient tumor xenografted in BALB/C mouse at 100 mg/kg, po administered every other day for 4 weeks by […]. In kind it is functional, organism-based. Set-up: dose 100 mg/kg. Summed up:
as §1

Series [10] has as its system Mus musculus. Kind of series: Up-regulation of CDKN1A gene expression in human hepatocellular carcinoma patient tumor xenografted in BALB/C mouse at 100 mg/kg, po administered every other day for 4 weeks by […]. In kind it is functional, organism-based. Set-up: dose 100 mg/kg. Summed up:
as §1

The subject of series [11] is Mus musculus. The series is described as follows: Up-regulation of TFPI2 gene expression in human hepatocellular carcinoma patient tumor xenografted in BALB/C mouse at 100 mg/kg, po administered every other day for 4 weeks by […]. In kind it is functional, organism-based. Further details: dose 100 mg/kg. In a few lines: as §1
Series [12] relates to Mus musculus. Kind of series: Up-regulation of RASSF1 gene expression in human hepatocellular carcinoma patient tumor xenografted in BALB/C mouse at 100 mg/kg, po administered every other day for 4 weeks by […]. In kind it is functional, organism-based. Set-up: dose 100 mg/kg. In a few lines: as §1
Series [13] deals with Mus musculus. The series is described as follows: Reactivation of SPINT2 gene expression in treatment responding human hepatocellular carcinoma patient tumor xenografted in BALB/C mouse at 100 mg/kg, po administered every other day for 4 weeks. Set-up: dose 100 mg/kg. In kind it is functional, organism-based. Summed up: as §1
The subject of series [14] is Mus musculus. The series is described as follows: Up-regulation of SOCS1 gene expression in human hepatocellular carcinoma patient tumor xenografted in BALB/C mouse at 100 mg/kg, po administered every other day for 4 weeks by […]. In kind it is functional, organism-based. Further details: dose 100 mg/kg. In a few lines:
as §1

Series [15] deals with Mus musculus. Kind of series: Up-regulation of CEBPA gene expression in human hepatocellular carcinoma patient tumor xenografted in BALB/C mouse at 100 mg/kg, po administered every other day for 4 weeks by […]. In kind it is functional, organism-based. Further details: dose 100 mg/kg. Summed up: as §1
Series [16] has as its system Mus musculus. The series is described as follows: Up-regulation of CDH1 gene expression in human hepatocellular carcinoma patient tumor xenografted in BALB/C mouse at 100 mg/kg, po administered every other day for 4 weeks by […]. In kind it is functional, organism-based. Further details: dose 100 mg/kg. Summed up: as §1
Series [17] concerns Mus musculus. Kind of series: AUC in BALB/C mouse at 10 mg/kg, po or 2 mg/kg, iv by LC-MS/MS method. In kind it is ADME, organism-based, Plasma. Conditions: in vivo. In a few lines: (§3)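 Female-unspecified BALB/C nude mice (15−20 g, N = 16 per arm); iv bolus 2 mg/kg in 5% DMSO/40% PEG400/55% saline and/or oral gavage 10 mg/kg as 0.445% microcrystalline cellulose microsuspension. Blood sampled at nine (iv) or eight (po) time points into sodium heparin tubes; plasma by LC-MS/MS; noncompartmental analysis.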

Series [18] deals with Mus musculus. The series is described as follows: Cmax in BALB/C mouse at 10 mg/kg, po or 2 mg/kg, iv by LC-MS/MS method. In kind it is ADME, organism-based. To be noted: in vivo. In a few lines:
as §3

For another series, the system named is HGC-27. In kind it is functional, Homo sapiens.
Series [19] has as its system BEL-7404. Kind of series: Antitumor activity against human BEL-7404 cells xenografted in BALB/C mouse assessed as tumor growth inhibition at 50 mg/kg, po qd for 4 weeks. Conditions: BEL-7404, po, 672 h, read-out: TGI.
The subject of a further series is MGC-803. In kind it is functional, Homo sapiens.
Series [20] concerns SGC-7901. In kind it is functional, Homo sapiens.
Series [21] concerns BEL-7404. Kind of series: Antitumor activity against human BEL-7404 cells xenografted in BALB/C mouse assessed as tumor growth inhibition at 100 mg/kg, po administered every other day for 4 weeks. To be noted: BEL-7404, po, 672 h, read-out: TGI.
Series [22] deals with Mus musculus. Kind of series: Toxicity in human Bel7404 cells xenografted BALB/C mouse assessed as body weight loss at 100 mg/kg, po administered every other day for 4 weeks. Conditions: in vivo, 672 h.
A further series relates to Bel-7402. In kind it is functional, Homo sapiens.
The subject of series [23] is SMMC-7721. Kind of series: Induction of apoptosis in human SMMC-7721 cells assessed as late apoptotic cell level at 5 uM incubated for 48 hrs by FITC/Annexin V staining based flow cytometry (reference value: 6.08%).
Series [24] concerns SMMC-7721. The series is described as follows: Induction of apoptosis in human SMMC-7721 cells assessed as necrotic cell level at 5 uM incubated for 48 hrs by FITC/Annexin V staining based flow cytometry (reference value: 2.31%).

Chain of Cytochrome P450 2D6 (P10635 whole entry, the tested form may be a part): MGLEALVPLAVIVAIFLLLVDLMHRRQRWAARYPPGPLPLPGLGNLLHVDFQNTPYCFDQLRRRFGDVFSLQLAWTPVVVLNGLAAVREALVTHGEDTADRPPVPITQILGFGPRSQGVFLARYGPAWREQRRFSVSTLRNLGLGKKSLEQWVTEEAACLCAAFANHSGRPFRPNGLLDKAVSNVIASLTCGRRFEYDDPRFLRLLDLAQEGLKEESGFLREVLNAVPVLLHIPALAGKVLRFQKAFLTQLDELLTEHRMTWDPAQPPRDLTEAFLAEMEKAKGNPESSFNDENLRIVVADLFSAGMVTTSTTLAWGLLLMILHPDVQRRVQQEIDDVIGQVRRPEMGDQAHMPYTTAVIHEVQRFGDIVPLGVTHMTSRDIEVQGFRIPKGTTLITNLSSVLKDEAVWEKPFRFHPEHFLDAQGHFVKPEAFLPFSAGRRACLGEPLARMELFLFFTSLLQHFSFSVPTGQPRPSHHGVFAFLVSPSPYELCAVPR

Regarding `CN1C[C@H](C(=O)Nc2ccc(Cl)cc2)[C@@H](c2ccc(/C=C/C(=O)Nc3ccccc3N)cc2F)C1` (racemic), the CLhep predicted at 1 µM in series [1] was 14 mL/min/kg. In addition, at Cytochrome P450 2D6, the IC50 – broadly, the point on the concentration scale where inhibition reaches its midpoint – came to 9 µM.
As for `CN1C[C@H](C(=O)Nc2ccc(Cl)cc2)[C@@H](c2ccc(/C=C/C(=O)Nc3ccccc3N)cc2)C1` [listing 1 of 2 here], the outcome in the series on Mus musculus [2], with Mus musculus [6], with Mus musculus [9], with Mus musculus [11], with Mus musculus [12] and in the series with Mus musculus [16] was inactive. The result with Mus musculus [3], in the series with Mus musculus [8], in the series on Mus musculus [10], in the series with Mus musculus [13], in the series with Mus musculus [14] and in the series with Mus musculus [15] was Active. In addition, the inhibition result in the series with Mus musculus [4] is “Active”. The Activity entry with SGC-7901 [5] and in the series on SGC-7901 [7] was “Dose-dependent effect” in each case.
For `CN1C[C@H](C(=O)Nc2ccc(Cl)cc2)[C@@H](c2ccc(/C=C/C(=O)Nc3ccccc3N)cc2)C1` [listing 2 of 2 here], the AUC (commonly concentration integrated over time) with Mus musculus [17] came out at 6316 ng·h/mL. In addition, the highest concentration (Cmax) (in general, the maximum level reached in the sampled fluid or tissue) in the series with Mus musculus [18] is 893 ng/mL. The GI90 worked out at 1 µM in the series with HGC-27, 2 µM in the series with MGC-803, 1.4 µM with SGC-7901 [20] and 1.2 µM in the series with Bel-7402. The inhibition in vivo at 50 mg/kg with BEL-7404 [19] was over 60%. In addition, the inhibition in vivo at 100 mg/kg with BEL-7404 [21] was over 60%. In addition, the Activity was under 10% with Mus musculus [22], 36.17% with SMMC-7721 [23] and 15.41% in the series with SMMC-7721 [24].
